We go through five compounds from ChEMBL document CHEMBL1146170, “Facile synthesis of substituted thiophenes via Pd/C-mediated sonogashira coupling in water” (2006).

Conditions in all cases: Homo sapiens
One assay relates to NCI-H460. The experiment in a line: Growth inhibition of NCI-H460 cells at 100 uM; values are per cent of control.
For assay [1], the system named is LoVo. The experiment in a line: Growth inhibition of LoVo cells at 100 uM; values are per cent of control.
In another assay the test system is HT-29. In words: Growth inhibition of HT29 cells at 100 uM; values are per cent of control.
Assay [2] has as its system LoVo. The experiment in a line: Growth inhibition of LoVo cells. The format is functional. Put shortly:
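LoVo human colon cancer cells were screened by the NCI standard anticancer protocol. Percentage cell growth was read after initial treatment at 100 µM. Follow-up testing used 10, 1.0, 0.1 and 0.01 µM. GI50 was the concentration giving 50% inhibition of cell growth.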

With `CC(=O)Nc1ccsc1C#CC(C)(C)O`, the growth, % of control at 100 µM with NCI-H460 is 56%; with LoVo [1], 78%; with HT-29, 90%.
For `Cc1ccc(C#Cc2cccs2)cc1` the same measures were 68%, 83% and 83%.
Regarding `C(#Cc1cccs1)COc1ccccc1`, the results for the growth, % of control at 100 µM in the assay with NCI-H460, in the assay on LoVo [1] and with HT-29 were 88%, 47% and 63%, respectively.
Turning to `CC(C)(O)C#Cc1cccs1`, the growth, % of control at 100 µM came out at 105% in the assay on NCI-H460, 78% with LoVo [1] and 95% in the assay with HT-29.
On to `O=[N+]([O-])c1ccc(OCC#Cc2cccs2)cc1`, for which the growth, % of control at 100 µM in the assay on NCI-H460 turned out to be 48%; in the assay on LoVo [1], 26%; in the assay on HT-29 it was 44%. The same compound returned a GI50 in the assay on LoVo [2] of 47.5 µM. For the same compound, in the assay with LoVo [2] (read-out: LC50 (the source's name)), the CC50 was determined as 100 µM.

Usually GI50 stands for the concentration at which growth is held to half of that of the control.
